The list is not random: actives were taken first. Their share in the collection is about 2.6%.
SR-BI uptake up = enhances SR-BI lipid uptake from DiI-HDL | CHO ldlA[mSR-BI] cells, DiI-HDL uptake fluorescence, 3 h; 100 = double the neutral-control signal | activation, % at 12.5 µM | 320,000 compounds, 0.096% hits | AID 504775;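 active means mean replicate activation of at least 60% and every replicate at or above 60%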;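 further: 0% = median plate neutral-control signal and 100% = twice that signal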
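Assay system: LDL receptor-deficient CHO ldlA cells overexpressing murine SR-BI / Medium: BSA-supplemented, HEPES-buffered Ham's F12, pH 7.4 / Probe or stimulus: DiI-labelled HDL at 10 µg/mL final / Timing: compound with DiI-HDL co-incubation, 3 h at 37 °C / Technique: bottom-read cell fluorescence after medium removal, ex 550/em 595 nm / Measure: HDL uptake via cellular fluorescence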
Ecoli rRNA inh = inhibitors of bacterial rRNA selective over humanized ribosomes. E. coli WT GFP vs humanized-ribosome RFP mutants, fluorescence, 24 h; stronger effect = lower value; DMSO median 0, no signal -100. AID 720706. 350,000 compounds, 1.6% hits. GFP signal change (wild-type ribosome), % (test concentration not listed);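 active means significant combined selectivity score with lowered wild-type GFP, culture density cut under 30%, mutant RFP and density less affected; inactive means any of these conditions unmet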
PvdQ inh = P. aeruginosa PvdQ acylase inhibition; purified PvdQ acylase, fluorescence plate reader; inhibition, % at 10 µM; 340,000 compounds, 0.063% hits; AID 488965; in the data active means inhibition above about 30%, passing the limit was not always enough;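 further: 0% = vehicle neutral wells and 100% = reference inhibitor wells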
XiGFP reactiv = activators of X-chromosome reactivation in mouse fibroblasts | XiGFP mouse fibroblasts, % GFP-positive cells imaging, 3 d; cells co-treated with 5-aza-dC sensitizer; scaled so ellipticine positive control = 100% | activation, % at 7.58 µM | 360,000 compounds, 0.055% hits | AID 743238;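 active means mean normalized replicate activation at least 10% and every replicate at or above 10%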;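 further: 0% = median of on-plate neutral control wells and 100% = ellipticine 6 µM median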
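System: SV40-immortalized XiGFP fibroblast cells, line 68-5-11 / Incubation: 3-day compound exposure, then 15 min fixation at room temperature / Compound: single concentration per compound, delivered by pin transfer / Buffer or medium: DMEM plus 5-aza-dC sensitizer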
SR-BI HDL uptake = inhibitors of mouse SR-BI mediated HDL lipid uptake; Q61009; ldlA[mSR-BI] CHO cells, DiI-HDL uptake fluorescence, 3 h; inhibition, % at 12.5 µM; 320,000 compounds, 0.96% hits; AID 488896;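 active means mean replicate inhibition of at least 70% and a set share of replicates each scoring 70 or more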;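 further: 0% = median of neutral control wells and 100% = median of positive control wells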
dFosB activator = enhances mouse delta FosB homodimer DNA binding; purified delta FosB, TAMRA-CDK5 oligo fluorescence polarization; percent of positive-control signal above neutral wells; activation, % at 25 µM; 340,000 compounds, 0.99% hits;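 active means mean activation above about 17%, with every replicate also reaching it, limit read from the data, passing the limit was not always enough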
Target sequence (P13346 whole entry, looked up): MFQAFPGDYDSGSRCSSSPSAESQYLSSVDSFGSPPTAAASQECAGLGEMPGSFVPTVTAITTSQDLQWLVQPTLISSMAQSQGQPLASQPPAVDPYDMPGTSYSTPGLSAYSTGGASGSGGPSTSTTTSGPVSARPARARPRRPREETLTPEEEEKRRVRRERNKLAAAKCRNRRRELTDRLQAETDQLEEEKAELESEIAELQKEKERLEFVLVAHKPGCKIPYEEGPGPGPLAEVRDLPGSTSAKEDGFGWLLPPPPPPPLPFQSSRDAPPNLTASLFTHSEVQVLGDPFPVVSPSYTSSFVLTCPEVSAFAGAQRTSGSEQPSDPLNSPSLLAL
* hit, by the source's call.

Screening Cc1cccc(C)c1NC1=C(Cl)C(=O)OC1OC(=O)c1ccccc1 (stereo unspecified) returned SR-BI uptake up -8, Ecoli rRNA inh -32, PvdQ inh -13, XiGFP reactiv 0, SR-BI HDL uptake 8 and dFosB activator -4.
Screening CCCC(=O)N1CC2(C1)CN(C(=O)Cc1ccccn1)[C@H](CO)c1[nH]c3cc(OC)ccc3c12 returned Ecoli rRNA inh 1 and XiGFP reactiv 0.
`N#C/C(=N\Nc1ccc(S(=O)(=O)N2CCCCC2)cc1)C(N)=S` gave SR-BI uptake up -2, Ecoli rRNA inh -32*, PvdQ inh -1, XiGFP reactiv 0, SR-BI HDL uptake 2 and dFosB activator 0.
`O=C(O)c1c(-n2cccc2)sc2c1CCCC2` gave SR-BI uptake up 20, Ecoli rRNA inh -44*, PvdQ inh -1, XiGFP reactiv 0, SR-BI HDL uptake -20 and dFosB activator -3.
For Cc1ccc(-n2c(COc3c(C)cccc3C)nnc2SCC(=O)Nc2nccs2)cc1 the results were SR-BI uptake up -1, PvdQ inh 0, SR-BI HDL uptake 1 and dFosB activator 21*.
Screening Cc1ccccc1S(=O)(=O)NC(=O)C1(C)CCN1C(=O)C1(c2ccc(Cl)cc2)CCC1 (stereo unspecified) returned Ecoli rRNA inh -8 and XiGFP reactiv 0.
`Nc1cccn2c(-c3ccc(Cl)c(Cl)c3)cnc12` gave SR-BI uptake up -44, Ecoli rRNA inh -26*, PvdQ inh -1, XiGFP reactiv 0, SR-BI HDL uptake 44 and dFosB activator -9.
Cc1n[nH]c(C)c1S(=O)(=O)N(CC(=O)N1CCc2ccccc21)c1ccc(C(C)C)cc1 was read as SR-BI uptake up 8, Ecoli rRNA inh 5, PvdQ inh -1, XiGFP reactiv 0, SR-BI HDL uptake -8 and dFosB activator 50*.
`CCOc1ccccc1NC(=O)c1ccc2c(=O)n3c(nc2c1)CCCCC3` gave SR-BI uptake up -49, Ecoli rRNA inh -25, PvdQ inh -6, XiGFP reactiv 0, SR-BI HDL uptake 49 and dFosB activator -23.
For C=CCOc1c(Br)cc(C2C3=C(CCCC3=O)N(C)C3=C2C(=O)CCC3)cc1OCC the results were SR-BI uptake up -3, Ecoli rRNA inh -34*, PvdQ inh -13, XiGFP reactiv 0, SR-BI HDL uptake 3 and dFosB activator -21.
`COc1ccccc1NC(=O)C1CCCN(c2ncnc3c2nc2n3CCCCC2)C1` (stereo unspecified) gave SR-BI uptake up 2, Ecoli rRNA inh -33*, PvdQ inh 4, XiGFP reactiv 0, SR-BI HDL uptake -2 and dFosB activator 0.
Cc1cccn2c(=O)c3cc(C(=O)NC4CCCCC4)c(=N)n(Cc4ccc(F)cc4)c3nc12 was read as SR-BI uptake up -6, Ecoli rRNA inh 2, PvdQ inh -8, XiGFP reactiv 0, SR-BI HDL uptake 6 and dFosB activator -6.
Screening COc1ccc(-c2cc(NC=O)c3ncc(-c4cccc(C(C)=O)c4)n3c2)cc1 returned Ecoli rRNA inh -3 and XiGFP reactiv 0.
Screening O=C(Nc1ccc([N+](=O)[O-])cc1)NN1CCCCCC1 returned SR-BI uptake up -15, Ecoli rRNA inh -1.6*, PvdQ inh 6, XiGFP reactiv 0, SR-BI HDL uptake 15 and dFosB activator 2.
Screening COc1ccc(OC)c(-c2cc(C(=O)Nc3c(C)nn(Cc4ccc(Cl)cc4)c3C)no2)c1 returned SR-BI uptake up -78, PvdQ inh 4, SR-BI HDL uptake 78* and dFosB activator -6.
For Oc1ccc(C2Nc3cccc4cccc(c34)N2)c(O)c1 the results were SR-BI uptake up -91, PvdQ inh -1, SR-BI HDL uptake 91* and dFosB activator 8.
Screening Cc1cc(S(=O)(=O)Nc2ccc(C(=O)N3CCN(c4ccccc4O)CC3)cc2)ccc1F returned SR-BI uptake up 21, Ecoli rRNA inh 3, PvdQ inh -11, XiGFP reactiv 0, SR-BI HDL uptake -21 and dFosB activator -6.
C[C@@H]1CN([C@@H](C)CO)C(=O)c2cc(NC(=O)Nc3cccc4ccccc34)ccc2O[C@@H]1CN(C)C(=O)Nc1ccc2c(c1)OCO2 was read as Ecoli rRNA inh -4 and XiGFP reactiv 0.
`CCN(CC(=O)Nc1cccc(OC)c1)CC(=O)Nc1ccc(Br)c(C)c1` gave SR-BI uptake up -11, Ecoli rRNA inh -54*, PvdQ inh -17, XiGFP reactiv 0, SR-BI HDL uptake 11 and dFosB activator -13.
For OCCCN=c1cc(-c2ccccc2)oc2ccc(Cl)cc12 the results were SR-BI uptake up 0, PvdQ inh -8, SR-BI HDL uptake 0 and dFosB activator 10.
`NNC(=S)NC1CC2CC1C1C=CCC21` (stereo unspecified) gave SR-BI uptake up 9, Ecoli rRNA inh -21*, PvdQ inh -1, XiGFP reactiv 1, SR-BI HDL uptake -9 and dFosB activator -1.
Screening CC1Oc2ccccc2C=C1/C=N/Nc1ccc(C(=O)O)cc1 (stereo unspecified) returned SR-BI uptake up -5, Ecoli rRNA inh -23*, PvdQ inh 10, XiGFP reactiv 0, SR-BI HDL uptake 5 and dFosB activator 0.
`COc1ccc(C(=O)NCC(=O)OCc2cccc(Br)c2)cc1` gave SR-BI uptake up -9, Ecoli rRNA inh -12, PvdQ inh -11, SR-BI HDL uptake 9 and dFosB activator -5.
`O=C(NC(=S)NNC(=O)c1ccccc1O)c1ccc(F)cc1` gave SR-BI uptake up -125, Ecoli rRNA inh -48, PvdQ inh -6, XiGFP reactiv 0, SR-BI HDL uptake 125* and dFosB activator 3.
Cc1cc(NS(=O)(=O)c2ccc(NC(=S)NC(=O)c3cccnc3)cc2)no1 was read as SR-BI uptake up 18, Ecoli rRNA inh 3, PvdQ inh -20, XiGFP reactiv 0, SR-BI HDL uptake -18 and dFosB activator -1.
Screening Cc1cc(NC(=O)COC(=O)c2ccccc2S(=O)(=O)N(C)c2ccccc2)no1 returned SR-BI uptake up -17, Ecoli rRNA inh -33*, PvdQ inh -8, XiGFP reactiv 0, SR-BI HDL uptake 17 and dFosB activator -6.
Screening Cc1cc(Cl)ccc1C(=O)C1CCCN(C(=O)c2ccoc2)C1 (stereo unspecified) returned SR-BI uptake up 12, Ecoli rRNA inh -25*, PvdQ inh -12, XiGFP reactiv 0, SR-BI HDL uptake -12 and dFosB activator -9.

Assay outcomes: PubChem BioAssay, Broad Institute
